The source of these data is ChEMBL document CHEMBL1122046, “Quaternary heterocyclylamino beta-lactams: a generic alternative to the classical acylamino side chain” (1982).

Converted amounts (≈) assume the structure as drawn.

Holding throughout (format): functional
The test system of one test is Escherichia coli. Kind of test: MIC against aerobic organism Escherichia coli strain 2891. Particulars: Escherichia coli; read-out: MIC. In outline:
(§1)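 Agar-dilution MIC in µg/mL against aerobic bacterial strains on tryptocase soy agar, with inoculum applied as spots. Most series used 10^5 cfu per spot, and a later series used 10^4 cfu per spot. In some tables, footnoted strains were instead tested on Mueller-Hinton or nutrient agar. β-Lactamase-producing strains are flagged.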

Test [1] relates to Klebsiella aerogenes. The test can be described thus: Minimum inhibitory concentration against aerobic organism Enterobacter aerogenes strain 2828. Put shortly: as §1
A further test deals with Enterobacter cloacae. Kind of test: Minimum inhibitory concentration against aerobic organism Enterobacter cloacae strain 2646. Particulars: Enterobacter cloacae; read-out: MIC. In outline:
as §1

In test [2] the test system is Klebsiella pneumoniae. The test can be described thus: Minimum inhibitory concentration against aerobic organism Klebsiella pneumoniae strain 4005. Put shortly: as §1
A further test has as its system Morganella morganii. The test can be described thus: Minimum inhibitory concentration against aerobic organism Morganella morganii strain 2833. The following applies: Morganella morganii; read-out: MIC. Put shortly:
as §1

The subject of another test is Pseudomonas aeruginosa. Kind of test: Minimum inhibitory concentration against aerobic organism Pseudomonas aeruginosa strain 2835. Put shortly: as §1
The subject of a further test is Proteus mirabilis. Kind of test: Minimum inhibitory concentration against aerobic organism Proteus mirabilis strain 2830. Particulars: Proteus mirabilis; read-out: MIC. Put shortly: as §1
The subject of another test is Proteus vulgaris. The test can be described thus: Minimum inhibitory concentration against aerobic organism Proteus vulgaris strain 2829. The following applies: Proteus vulgaris; read-out: MIC. In outline: as §1
Another test has as its system Salmonella. Kind of test: Minimum inhibitory concentration against aerobic organism Salmonella strain 3860. Put shortly: as §1
Test [3] has as its system Staphylococcus aureus. The test can be described thus: Minimum inhibitory concentration against aerobic organism Staphylococcus aureus strain 2865. In outline: as §1
Test [4] has as its system Staphylococcus aureus. The test can be described thus: Minimum inhibitory concentration against aerobic organism Staphylococcus aureus strain 2868. Particulars: Staphylococcus aureus; read-out: MIC. Put shortly:
as §1

The subject of a further test is Enterococcus faecalis. The test can be described thus: Minimum inhibitory concentration against aerobic organism Streptococcus faecalis strain 2864. Put shortly: as §1
Test [5] concerns Klebsiella aerogenes. The test can be described thus: Minimum inhibitory concentration against aerobic organism Enterobacter aerogenes strain 2906. Particulars: Klebsiella aerogenes; read-out: MIC. In outline:
as §1

Test [6] deals with Klebsiella pneumoniae. Kind of test: Minimum inhibitory concentration against aerobic organism Klebsiella pneumoniae strain 2882. The following applies: Klebsiella pneumoniae; read-out: MIC. In outline:
as §1

Test [7] can be described thus: Minimum inhibitory concentration against aerobic organism Salmonella schottmuelleri strain 2837. The following applies: Salmonella; read-out: MIC. Put shortly: as §1
For a further test, the system named is Serratia marcescens. The test can be described thus: Minimum inhibitory concentration against aerobic organism Serratia marcescens strain 2852. The following applies: Serratia marcescens; read-out: MIC. Put shortly:
as §1

A further test deals with Streptococcus pyogenes. Kind of test: Minimum inhibitory concentration against aerobic organism Streptococcus pyogenes strain 3124. The following applies: Streptococcus pyogenes; read-out: MIC. In outline:
as §1

A further test has as its system Shigella. Kind of test: Minimum inhibitory concentration against aerobic organism Shigella species strain 2880. The following applies: Shigella; read-out: MIC. Put shortly: as §1

As usually defined, the MIC is the lowest concentration that inhibits growth of the organism. For `Cn1nnnc1SCC1=C(C(=O)[O-])N2C(=O)[C@@H](Nc3cc[n+](COCC(Cl)(Cl)Cl)cc3C(=O)OC(C)(C)C)[C@H]2SC1`, the minimum inhibitory concentration (MIC) is 128 µg/mL (≈ 192 µM) in the test on Escherichia coli; greater than 128 µg/mL in the test on Klebsiella aerogenes [1]; greater than 128 µg/mL in the test on Enterobacter cloacae; greater than 128 µg/mL in the test on Klebsiella pneumoniae [2]; greater than 128 µg/mL in the test on Morganella morganii; greater than 128 µg/mL in the test with Pseudomonas aeruginosa. The minimal inhibitory concentration (MIC) is greater than 128 µg/mL in the test with Proteus mirabilis; greater than 128 µg/mL in the test with Proteus vulgaris; greater than 128 µg/mL in the test with Salmonella; 128 µg/mL (≈ 192 µM) in the test with Staphylococcus aureus [3]; greater than 128 µg/mL in the test with Staphylococcus aureus [4]; greater than 128 µg/mL in the test on Enterococcus faecalis.

As for `COc1ccc(C[n+]2ccc(N[C@@H]3C(=O)N4C(C(=O)[O-])=C(CSc5nnnn5C)CS[C@H]34)cc2)cc1`, the MIC with Escherichia coli is 0.25 µg/mL (≈ 0.476 µM); in the test on Klebsiella aerogenes [5], 4 µg/mL (≈ 7.61 µM); with Enterobacter cloacae, 8 µg/mL (≈ 15.2 µM); in the test with Klebsiella pneumoniae [6], 0.5 µg/mL (≈ 0.951 µM); in the test with Morganella morganii, 16 µg/mL (≈ 30.4 µM); in the test with Pseudomonas aeruginosa, greater than 64 µg/mL. For the same molecule, the MIC in the test on Proteus mirabilis is 16 µg/mL (≈ 30.4 µM); in the test on Proteus vulgaris, less than 0.06 µg/mL; in test [7] it was 0.125 µg/mL (≈ 0.238 µM); in the test on Serratia marcescens it was 64 µg/mL (≈ 122 µM); in the test with Streptococcus pyogenes, less than 0.06 µg/mL; in the test on Staphylococcus aureus [4], 8 µg/mL (≈ 15.2 µM). Further, the values for the minimum inhibitory concentration (MIC) against Enterococcus faecalis and in the test with Shigella were greater than 64 µg/mL and 0.5 µg/mL (≈ 0.951 µM), respectively.

Regarding `Cn1nnnc1SCC1=C(C(=O)[O-])N2C(=O)C(Nc3ccc(Cl)c[n+]3C)C2SC1` (configuration not stated), the minimum inhibitory concentration (MIC) is 2 µg/mL (≈ 4.41 µM) with Escherichia coli; greater than 128 µg/mL in the test on Klebsiella aerogenes [5]; greater than 128 µg/mL with Enterobacter cloacae; 64 µg/mL (≈ 141 µM) in the test on Klebsiella pneumoniae [6]; greater than 128 µg/mL in the test on Morganella morganii; greater than 128 µg/mL against Pseudomonas aeruginosa. In addition, the minimum inhibitory concentration (MIC) was greater than 128 µg/mL in the test with Proteus mirabilis; 1 µg/mL (≈ 2.2 µM) in the test with Proteus vulgaris; 4 µg/mL (≈ 8.81 µM) in [7]; greater than 128 µg/mL in the test on Serratia marcescens; 32 µg/mL (≈ 70.5 µM) in the test with Streptococcus pyogenes; greater than 128 µg/mL with Staphylococcus aureus [4]. The MIC in the test on Enterococcus faecalis is greater than 128 µg/mL; in the test on Shigella, 8 µg/mL (≈ 17.6 µM).

Regarding `COC(=O)c1c[n+](C)ccc1N[C@@H]1C(=O)N2C(C(=O)[O-])=C(CSc3nnnn3C)CS[C@H]12`, the MIC in the test with Escherichia coli, in the test with Klebsiella aerogenes [5], in the test on Enterobacter cloacae, with Klebsiella pneumoniae [6], in the test on Morganella morganii and with Pseudomonas aeruginosa was greater than 128 µg/mL throughout. Also, the MIC was greater than 128 µg/mL with Proteus mirabilis; greater than 128 µg/mL in the test on Proteus vulgaris; 128 µg/mL (≈ 268 µM) in [7]; greater than 128 µg/mL in the test on Serratia marcescens; 32 µg/mL (≈ 67 µM) in the test on Streptococcus pyogenes; greater than 128 µg/mL with Staphylococcus aureus [4]. For the same molecule, the MIC against Enterococcus faecalis and in the test with Shigella was greater than 128 µg/mL in each case.

In the case of `CC1=C(C(=O)[O-])N2C(=O)[C@@H](Nc3cc[n+](Cc4ccccc4)cc3)[C@H]2SC1`, the minimal inhibitory concentration (MIC) with Escherichia coli was 4 µg/mL (≈ 10.5 µM); in the test with Klebsiella aerogenes [5] it was 128 µg/mL (≈ 336 µM); in the test on Enterobacter cloacae, 64 µg/mL (≈ 168 µM); in the test on Klebsiella pneumoniae [6], 32 µg/mL (≈ 83.9 µM); in the test with Morganella morganii, greater than 128 µg/mL; against Pseudomonas aeruginosa, greater than 128 µg/mL. The MIC is greater than 128 µg/mL in the test with Proteus mirabilis; greater than 128 µg/mL in the test with Proteus vulgaris; 0.5 µg/mL (≈ 1.31 µM) in [7]; greater than 128 µg/mL in the test on Serratia marcescens; 0.06 µg/mL (≈ 0.157 µM) in the test on Streptococcus pyogenes; 64 µg/mL (≈ 168 µM) in the test on Staphylococcus aureus [4]. Besides, the minimal inhibitory concentration (MIC) in the test on Enterococcus faecalis amounted to 128 µg/mL (≈ 336 µM); in the test on Shigella it was 2 µg/mL (≈ 5.24 µM).

Turning to `Cn1nnnc1SCC1=C(C(=O)[O-])N2C(=O)[C@@H](Nc3cc[n+](Cc4ccc(C#N)cc4)cc3)[C@H]2SC1`, the minimal inhibitory concentration (MIC) in the test with Escherichia coli was 0.25 µg/mL (≈ 0.48 µM); in the test on Klebsiella aerogenes [5], 8 µg/mL (≈ 15.4 µM); in the test with Enterobacter cloacae, 8 µg/mL (≈ 15.4 µM); in the test with Klebsiella pneumoniae [6], 1 µg/mL (≈ 1.92 µM); in the test on Morganella morganii, 128 µg/mL (≈ 246 µM); against Pseudomonas aeruginosa, greater than 128 µg/mL. The minimum inhibitory concentration (MIC) in the test on Proteus mirabilis amounted to 128 µg/mL (≈ 246 µM); in the test with Proteus vulgaris it was 16 µg/mL (≈ 30.7 µM); in [7], 0.125 µg/mL (≈ 0.24 µM); in the test with Serratia marcescens it was 128 µg/mL (≈ 246 µM); in the test with Streptococcus pyogenes, 0.125 µg/mL (≈ 0.24 µM); in the test on Staphylococcus aureus [4] it was 32 µg/mL (≈ 61.5 µM). The minimal inhibitory concentration (MIC) in the test on Enterococcus faecalis is greater than 128 µg/mL; in the test with Shigella, less than 0.06 µg/mL.
